Target: Multidrug resistance-associated protein 1 (Homo sapiens, UniProt P33527)
Test: Inhibition of MRP1 in human 2008/MRP1 cells assessed as potentiation of doxorubicin-induced cytotoxicity by measuring cell survival at 2 uM after 5 days by MTS assay relative to control
Type: cell-based
Details: 120 h
In short: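 2008/MRP1 cells (retroviral human MRP1 transfectant; RPMI 1640, 10% FBS) at 4,000 per well, with 100 nM doxorubicin plus crude, unpurified click products in DMSO: 2 µM in the primary screen, 1 µM in the secondary. Incubated 5 days at 37 °C. MTS/PMS added for 2 h at 37 °C, absorbance read at 490 nm. % survival is relative to wells without DOX or product. Run in triplicate, at least three experiments.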

Sequence of Multidrug resistance-associated protein 1 (P33527 whole entry): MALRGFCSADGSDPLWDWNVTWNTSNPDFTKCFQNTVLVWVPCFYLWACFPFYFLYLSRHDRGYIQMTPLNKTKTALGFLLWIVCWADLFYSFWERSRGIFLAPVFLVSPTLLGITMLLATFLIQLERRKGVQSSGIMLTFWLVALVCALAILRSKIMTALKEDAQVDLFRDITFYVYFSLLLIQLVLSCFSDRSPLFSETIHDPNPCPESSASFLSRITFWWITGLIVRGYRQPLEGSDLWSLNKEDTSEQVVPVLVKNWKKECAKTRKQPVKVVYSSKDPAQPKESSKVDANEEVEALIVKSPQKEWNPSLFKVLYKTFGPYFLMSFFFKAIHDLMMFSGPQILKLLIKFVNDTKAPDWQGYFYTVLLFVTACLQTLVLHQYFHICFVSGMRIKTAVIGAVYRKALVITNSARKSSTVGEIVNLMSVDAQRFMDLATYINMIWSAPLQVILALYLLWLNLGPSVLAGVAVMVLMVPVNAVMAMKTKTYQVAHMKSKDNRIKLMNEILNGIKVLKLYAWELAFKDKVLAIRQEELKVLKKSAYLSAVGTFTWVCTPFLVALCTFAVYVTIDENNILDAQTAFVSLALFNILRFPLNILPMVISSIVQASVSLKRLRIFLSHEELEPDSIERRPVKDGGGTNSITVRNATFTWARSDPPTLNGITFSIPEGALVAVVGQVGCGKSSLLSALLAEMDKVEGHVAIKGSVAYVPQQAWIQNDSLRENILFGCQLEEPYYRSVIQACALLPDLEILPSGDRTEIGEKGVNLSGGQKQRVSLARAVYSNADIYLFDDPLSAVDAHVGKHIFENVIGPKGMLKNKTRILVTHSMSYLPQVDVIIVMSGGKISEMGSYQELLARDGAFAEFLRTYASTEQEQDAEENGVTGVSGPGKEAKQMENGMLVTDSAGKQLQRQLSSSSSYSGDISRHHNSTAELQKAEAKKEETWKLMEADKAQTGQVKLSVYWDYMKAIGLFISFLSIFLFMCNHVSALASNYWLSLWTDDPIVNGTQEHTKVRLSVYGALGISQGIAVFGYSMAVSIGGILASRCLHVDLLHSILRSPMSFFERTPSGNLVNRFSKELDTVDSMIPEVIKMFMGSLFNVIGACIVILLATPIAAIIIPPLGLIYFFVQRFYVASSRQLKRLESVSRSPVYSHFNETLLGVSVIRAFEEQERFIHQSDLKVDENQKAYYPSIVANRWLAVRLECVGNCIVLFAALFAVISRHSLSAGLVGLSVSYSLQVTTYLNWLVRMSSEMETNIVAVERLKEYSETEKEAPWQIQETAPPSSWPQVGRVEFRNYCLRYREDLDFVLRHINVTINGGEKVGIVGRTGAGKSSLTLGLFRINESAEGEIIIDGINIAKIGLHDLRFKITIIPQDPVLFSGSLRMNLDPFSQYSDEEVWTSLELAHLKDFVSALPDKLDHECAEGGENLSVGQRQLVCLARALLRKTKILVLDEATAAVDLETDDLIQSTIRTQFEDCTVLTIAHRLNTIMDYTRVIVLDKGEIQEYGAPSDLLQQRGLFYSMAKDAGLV

Compound | Survival
COc1cccc(COc2c(-c3ccc(OCCOCCn4cc(CN5CCN(Cc6cn(CCOCCOc7ccc(-c8oc9ccccc9c(=O)c8OCc8cccc(OC)c8)cc7)nn6)CC5)nn4)cc3)oc3ccccc3c2=O)c1 | 85%
O=c1cc(-c2ccc(OCCOCCn3cc(CN4CCN(Cc5cn(CCOCCOc6ccc(-c7cc(=O)c8ccccc8o7)cc6)nn5)CC4)nn3)cc2)oc2ccccc12 | 116%
O=c1cc(-c2ccccc2)oc2cc(OCCOCCOCCn3cc(CN4CCN(Cc5cn(CCOCCOCCOc6ccc7c(=O)cc(-c8ccccc8)oc7c6)nn5)CC4)nn3)ccc12 | 89%
Cc1ccc2oc(-c3ccc(OCCOCCOCCn4cc(CN(CCOc5ccc6c(=O)cc(-c7ccccc7)oc6c5)Cc5ccccc5)nn4)cc3)cc(=O)c2c1 | 53%
O=c1[nH]c(-c2ccc(OCCCc3cn(CCOCCOc4ccc(-c5cc(=O)c6ccccc6o5)cc4)nn3)cc2)nc2ccccc12 | 58%
O=c1cc(-c2ccccc2)oc2cc(OCCCc3cn(CCOCCOc4cccc(-c5oc6ccccc6c(=O)c5OCc5ccccc5)c4)nn3)ccc12 | 65%
CCc1ccc(O)c(C(=O)/C=C/c2ccc(OCCCCc3cn(CCOc4cccc5c(=O)cc(-c6ccccc6)oc45)nn3)cc2)c1 | 86%
Cc1ccc(O)c(C(=O)/C=C/c2ccc(OCCCCc3cn(CCOCCOc4ccc5c(=O)cc(-c6ccccc6)oc5c4)nn3)cc2)c1 | 73%
C#CCCN1C(=O)c2ccccc2C1=O | 83%
O=c1cc(-c2ccc(OCCOCCn3cc(CN(Cc4cn(CCOCCOc5ccc(-c6cc(=O)c7ccccc7o6)cc5)nn4)Cc4cn(CCOCCOc5ccc(-c6cc(=O)c7ccccc7o6)cc5)nn4)nn3)cc2)oc2ccccc12 | 82%
O=c1c(OCc2ccccc2)c(-c2cccc(OCCOCCn3cc(CNc4ccccc4)nn3)c2)oc2ccccc12 | 92%
C#CCCCOc1ccc(-c2nc3ccccc3c(=O)[nH]2)cc1 | 86%
O=c1cc(-c2ccccc2)oc2cc(OCCOCCOCCn3cc(-c4cccc(-c5cn(CCOCCOCCOc6ccc7c(=O)cc(-c8ccccc8)oc7c6)nn5)c4)nn3)ccc12 | 74%
CN(CCN(C)Cc1cn(CCOCCOCCOc2ccc3c(=O)cc(-c4ccccc4)oc3c2)nn1)Cc1cn(CCOCCOCCOc2ccc3c(=O)cc(-c4ccccc4)oc3c2)nn1 | 88%
COc1cccc(COc2c(-c3ccc(OCCOCCn4cc(CCCOc5ccc(-c6cc(=O)c7ccccc7o6)cc5)nn4)cc3)oc3ccccc3c2=O)c1 | 68%
O=c1cc(-c2ccccc2)oc2cc(OCCN(Cc3ccccc3)Cc3cn(CCOCCOc4cccc(-c5oc6ccccc6c(=O)c5OCc5ccccc5)c4)nn3)ccc12 | 73%
COc1cccc(COc2c(-c3ccc(OCCOCCn4cc(CCCOc5ccc(-c6cc(=O)c7cc(F)ccc7o6)cc5)nn4)cc3)oc3ccccc3c2=O)c1 | 86%
O=c1cc(-c2ccc(OCCOCCn3cc(-c4ccc(-c5cn(CCOCCOc6ccc(-c7cc(=O)c8cc(F)ccc8o7)cc6)nn5)cc4)nn3)cc2)oc2ccc(F)cc12 | 77%
Cc1ccc2oc(-c3ccc(OCCOCCOCCn4cc(CCCOc5ccc(-c6cc(=O)c7ccccc7o6)cc5)nn4)cc3)cc(=O)c2c1 | 51%
Cc1ccc2oc(-c3ccc(OCCOCCOCCn4cc(CCCOc5ccc6c(=O)cc(-c7ccccc7)oc6c5)nn4)cc3)cc(=O)c2c1 | 55%
COc1cccc(COc2c(-c3ccc(OCCOCCn4cc(CN(Cc5cn(CCOCCOc6ccc(-c7oc8ccccc8c(=O)c7OCc7cccc(OC)c7)cc6)nn5)Cc5cn(CCOCCOc6ccc(-c7oc8ccccc8c(=O)c7OCc7cccc(OC)c7)cc6)nn5)nn4)cc3)oc3ccccc3c2=O)c1 | 86%

Compound | Survival
Cc1ccc(O)c(C(=O)/C=C/c2ccc(OCCCCc3cn(CCOCCOc4ccc(-c5oc6ccccc6c(=O)c5OCc5ccccc5)cc4)nn3)cc2)c1 | 68%
[N-]=[N+]=NCCOCCOCCOc1ccc(-c2cc(=O)c3ccccc3o2)cc1 | 85%
O=c1cc(-c2ccc(OCCOCCOCCn3cc(-c4cccc(-c5cn(CCOCCOCCOc6ccc(-c7cc(=O)c8ccccc8o7)cc6)nn5)c4)nn3)cc2)oc2ccccc12 | 85%
O=c1cc(-c2ccccc2)oc2cc(OCCOCCOCCn3cc(COCCOc4ccc5c(=O)cc(-c6ccccc6)oc5c4)nn3)ccc12 | 60%
O=C1c2ccccc2C(=O)N1CCc1cn(CCOCCOc2ccc(-c3oc4ccccc4c(=O)c3OCc3ccccc3)cc2)nn1 | 57%
O=c1c(OCc2ccccc2)c(-c2ccc(OCCOCCn3cc(CN4CCN(Cc5cn(CCOCCOc6ccc(-c7oc8ccccc8c(=O)c7OCc7ccccc7)cc6)nn5)CC4)nn3)cc2)oc2ccccc12 | 58%
O=c1cc(-c2ccc(OCCOCCOCCn3cc(-c4ccc(-c5cn(CCOCCOCCOc6ccc(-c7cc(=O)c8cc(F)ccc8o7)cc6)nn5)cc4)nn3)cc2)oc2ccc(F)cc12 | 83%
O=Cc1ccc(OCCCCc2cn(CCOCCOc3ccc(-c4cc(=O)c5cc(F)ccc5o4)cc3)nn2)cc1 | 78%
COc1cccc(COc2c(-c3ccc(OCCCCc4cn(CCOCCOc5ccc(-c6oc7ccccc7c(=O)c6OCc6cccc(OC)c6)cc5)nn4)cc3)oc3ccccc3c2=O)c1 | 57%
O=C(/C=C/c1ccc(OCCCCc2cn(CCOCCOCCOc3ccc4c(=O)cc(-c5ccccc5)oc4c3)nn2)cc1)c1ccc(F)cc1O | 67%
COCOc1cc(OCc2ccccc2)c2c(=O)cc(-c3ccc(OCCCc4cn(CCOc5cccc6c(=O)cc(-c7ccccc7)oc56)nn4)cc3)oc2c1 | 81%
O=C(/C=C/c1ccc(OCCCCc2cn(CCOCCOc3ccc4c(=O)cc(-c5ccccc5)oc4c3)nn2)cc1)c1ccccc1O | 58%
O=c1cc(-c2ccc(OCCOCCn3cc(-c4cccc(-c5cn(CCOCCOc6ccc(-c7cc(=O)c8cc(F)ccc8o7)cc6)nn5)c4)nn3)cc2)oc2ccc(F)cc12 | 74%
O=c1[nH]c(-c2ccc(OCCCc3cn(CCOCCOCCOc4ccc(-c5cc(=O)c6cc(F)ccc6o5)cc4)nn3)cc2)nc2ccccc12 | 51%
COc1cccc(COc2c(-c3ccc(OCCOCCn4cc(CCCCOc5ccc6c(=O)cc(-c7ccccc7)oc6c5)nn4)cc3)oc3ccccc3c2=O)c1 | 86%
O=c1cc(-c2ccc(OCCOCCOCCn3cc(CN(Cc4ccccc4)Cc4cn(CCOCCOCCOc5ccc(-c6cc(=O)c7cc(F)ccc7o6)cc5)nn4)nn3)cc2)oc2ccc(F)cc12 | 54%
[N-]=[N+]=NCCOCCOc1ccc2c(=O)cc(-c3ccccc3)oc2c1 | 91%
O=c1cc(-c2ccc(OCCOCCOCCn3cc(CCCCOc4ccc5c(=O)cc(-c6ccccc6)oc5c4)nn3)cc2)oc2ccccc12 | 57%
[N-]=[N+]=NCCOCCOc1ccc(-c2oc3ccccc3c(=O)c2OCc2ccccc2)cc1 | 72%
C#CCCCCOc1ccc(-c2cc(=O)c3cc(C)ccc3o2)cc1 | 88%
O=c1cc(-c2ccccc2)oc2cc(OCCCc3cn(CCOCCOCCOc4ccc5c(=O)cc(-c6ccccc6)oc5c4)nn3)ccc12 | 57%

Compound | Survival
COCOc1cc(OCc2ccccc2)c2c(=O)cc(-c3ccc(OCCCc4cn(CCOCCOc5cccc(-c6oc7ccccc7c(=O)c6OCc6ccccc6)c5)nn4)cc3)oc2c1 | 74%
O=C(/C=C/c1ccc(OCCCCc2cn(CCOCCOc3cccc(-c4oc5ccccc5c(=O)c4OCc4ccccc4)c3)nn2)cc1)c1ccc(F)cc1O | 68%
O=Cc1ccc(OCCCCc2cn(CCOCCOc3ccc4c(=O)cc(-c5ccccc5)oc4c3)nn2)cc1 | 82%
COc1cccc(COc2c(-c3ccc(OCCOCCn4cc(CCN5C(=O)c6ccccc6C5=O)nn4)cc3)oc3ccccc3c2=O)c1 | 75%
Cc1ccc2oc(-c3ccc(OCCOCCOCCn4cc(CN5CCN(Cc6cn(CCOCCOCCOc7ccc(-c8cc(=O)c9cc(C)ccc9o8)cc7)nn6)CC5)nn4)cc3)cc(=O)c2c1 | 103%
O=c1cc(-c2ccc(OCCOCCn3cc(CNc4ccccc4)nn3)cc2)oc2ccccc12 | 90%
O=c1cc(-c2ccc(OCCCc3cn(CCOc4cccc5c(=O)cc(-c6ccccc6)oc45)nn3)cc2)oc2ccc(F)cc12 | 89%
COCOc1cc(OCc2ccccc2)c2c(=O)cc(-c3ccc(OCCCc4cn(CCOCCOc5ccc(-c6oc7ccccc7c(=O)c6OCc6cccc(OC)c6)cc5)nn4)cc3)oc2c1 | 79%
C#CCCCCOc1ccc(-c2oc3ccccc3c(=O)c2OCc2cccc(OC)c2)cc1 | 71%
O=C(/C=C/c1ccc(OCCCCc2cn(CCOCCOc3ccc(-c4oc5ccccc5c(=O)c4OCc4ccccc4)cc3)nn2)cc1)c1ccccc1O | 72%
O=c1c(OCc2ccccc2)c(-c2cccc(OCCOCCn3cc(-c4ccc(-c5cn(CCOCCOc6cccc(-c7oc8ccccc8c(=O)c7OCc7ccccc7)c6)nn5)cc4)nn3)c2)oc2ccccc12 | 82%
O=c1cc(-c2ccc(OCCCc3cn(CCOCCOCCOc4ccc(-c5cc(=O)c6ccccc6o5)cc4)nn3)cc2)oc2ccccc12 | 56%
Cc1ccc(C(=O)/C=C/c2ccc(OCCCCc3cn(CCOCCOCCOc4ccc5c(=O)cc(-c6ccccc6)oc5c4)nn3)cc2)c(O)c1 | 72%
COc1cccc(COc2c(-c3ccc(OCCOCCn4cc(CCCCOc5ccc(/C=C/C(=O)c6ccc(C)cc6O)cc5)nn4)cc3)oc3ccccc3c2=O)c1 | 78%
O=c1cc(-c2ccccc2)oc2cc(OCCn3cc(CN4CCN(Cc5cn(CCOc6ccc7occ(-c8ccccc8)c(=O)c7c6)nn5)CC4)nn3)ccc12 | 93%
C#CCN1CCN(CC#C)CC1 | 81%
O=c1cc(-c2ccccc2)oc2cc(OCCOCCOCCn3cc(CN(CCOc4ccc5c(=O)cc(-c6ccccc6)oc5c4)Cc4ccccc4)nn3)ccc12 | 51%
Cc1ccc(C(=O)/C=C/c2ccc(OCCCCc3cn(CCOCCOCCOc4ccc(-c5cc(=O)c6cc(C)ccc6o5)cc4)nn3)cc2)c(O)c1 | 61%
COCOc1cc(OCc2ccccc2)c2c(=O)cc(-c3ccc(OCCCc4cn(CCOCCOc5ccc(-c6oc7ccccc7c(=O)c6OCc6ccccc6)cc5)nn4)cc3)oc2c1 | 88%

From ChEMBL document CHEMBL4257575, “Discovery of Novel Flavonoid Dimers To Reverse Multidrug Resistance Protein 1 (MRP1, ABCC1) Mediated Drug Resistance in Cancers Using a High Throughput Platform with "Click Chemistry"” (J Med Chem, 2018)
